The results in this text go back to ChEMBL document CHEMBL1122501, “Potential antiatherosclerotic agents. 2. (Aralkylamino)- and (alkylamino) benzoic acid analogues of cetaben” (1983).

The subject of assay [1] is Rattus norvegicus. Kind of assay: In vivo Sterol lowering activity at dose as 0.025 % of the diet. The assay is classed as functional. In short, it runs like this: (§1)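 Male CFE or CD-1 Sprague-Dawley rats, 140-150 g; 8 per control group, 4 per test group. Compound mixed into ground chow (w/w) via MeOH-CHCl3 (1:3) solution, solvent evaporated; controls got solvent-treated chow. Fed ad libitum 5 days, food intake monitored, killed fed and bled. Serum sterols and triglycerides by adapted autoanalyzer methods; mean percent of control, Student's t test.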

Assay [2] deals with T1, Sterol O-acyltransferase 1 (Rattus norvegicus) (UniProt O70536).
T1 sequence (whole entry): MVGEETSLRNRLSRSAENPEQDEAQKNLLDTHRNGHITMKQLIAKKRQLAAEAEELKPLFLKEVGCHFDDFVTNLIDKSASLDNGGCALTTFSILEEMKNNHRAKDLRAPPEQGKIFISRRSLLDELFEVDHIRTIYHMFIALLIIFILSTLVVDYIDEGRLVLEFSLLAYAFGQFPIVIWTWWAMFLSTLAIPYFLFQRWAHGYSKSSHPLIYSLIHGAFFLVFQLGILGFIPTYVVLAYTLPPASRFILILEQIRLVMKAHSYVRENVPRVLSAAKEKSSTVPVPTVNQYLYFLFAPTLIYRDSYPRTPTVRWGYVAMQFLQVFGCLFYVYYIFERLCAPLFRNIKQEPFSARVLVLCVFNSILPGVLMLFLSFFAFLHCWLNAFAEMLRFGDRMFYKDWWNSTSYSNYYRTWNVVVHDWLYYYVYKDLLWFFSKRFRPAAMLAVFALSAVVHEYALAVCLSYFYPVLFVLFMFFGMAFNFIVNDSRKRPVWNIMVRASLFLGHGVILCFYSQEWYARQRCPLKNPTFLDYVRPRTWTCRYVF
Kind of assay: In vitro inhibitory activity against acyl coenzyme A:cholesterol acyltransferase (ACAT). To be noted: concentration not given here. Details: concentration or dose not given beside the values. In short, it runs like this: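 ACAT enzyme from rat adrenal homogenate in 0.2 M KH2PO4 buffer pH 7.4, 1000g 15 min 5 °C supernatant (microsomal fraction). Supernatant + BSA (50 mg/mL) + compound at final 5.2 μg/mL + buffer preincubated 10 min 37 °C; [14C]oleoyl-CoA (0.4 μCi) added, 30 min 37 °C. Lipids extracted, TLC; cholesteryl ester zone counted. Mean % inhibition vs no-compound control; Student's t test.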

For assay [3], the system named is Rattus norvegicus. Kind of assay: In vivo triglyceride lowering activity dosed at 0.05 % of the diet. Format: functional. In short, it runs like this:
as §1

The subject of assay [4] is Rattus norvegicus. The assay can be described thus: In vivo Sterol lowering activity at dose as 0.05 % of the diet. The assay is classed as functional. In short, it runs like this: as §1
In assay [5] the test system is Rattus norvegicus. Kind of assay: In vivo triglyceride lowering activity dosed at 0.10 % of the diet. The assay is classed as functional. In short, it runs like this:
as §1

Assay [6] deals with Rattus norvegicus. Kind of assay: In vivo Triglyceride lowering activity at dose as 0.025 % of the diet. The assay is classed as functional. In short, it runs like this:
as §1

Assay [7] relates to Rattus norvegicus. Kind of assay: In vivo sterol lowering activity dosed at 0.10 % of the diet. The assay is classed as functional. In short, it runs like this:
as §1

The inhibition is the drop in the measured response relative to a control, in per cent. As to `CCCCCCCCCC/C=C/CCCNc1ccc(C(=O)OCC)cc1`, the Diet was below 86% in the assay with Rattus norvegicus [1], 77% in the assay with Rattus norvegicus [3], 94% with Rattus norvegicus [4] and 90% in the assay on Rattus norvegicus [6]. Also, the inhibition in assay [2] is below 40%. In addition, in the assay with Rattus norvegicus [5], the “serum triglycerides, percent of control” value was found to be 83%. Further, the “serum sterol, percent of control” value in the assay on Rattus norvegicus [7] is on record as below 86%.

With `O=C(O)c1ccc(NCCCc2ccccc2)cc1`, the Diet in the assay on Rattus norvegicus [1] came to 81%; in the assay with Rattus norvegicus [3], 51%; in the assay on Rattus norvegicus [4] it was 75%; in the assay on Rattus norvegicus [6] it was 64%. In addition, in assay [2], the inhibition was 18%. Also, the “serum triglycerides, percent of control” value in the assay on Rattus norvegicus [5] was determined as 68%. In addition, the “serum sterol, percent of control” value in the assay with Rattus norvegicus [7] was determined as 81%.

On to `C=CCCCCCCCC/C=C/CCCNc1ccc(C(=O)OCC)cc1`, for which the Diet is below 87% in the assay on Rattus norvegicus [1], 76% in the assay with Rattus norvegicus [3], below 85% in the assay on Rattus norvegicus [4] and 90% in the assay with Rattus norvegicus [6]. Moreover, the inhibition in assay [2] was below 50%. The “serum triglycerides, percent of control” value in the assay on Rattus norvegicus [5] worked out at 64%. Besides, the “serum sterol, percent of control” value in the assay with Rattus norvegicus [7] is recorded as below 85%.

In the case of `CCCCCCCCCC/C=C/CCCNc1ccc(C(=O)O)cc1`, the Diet is below 84% with Rattus norvegicus [1], below 83% with Rattus norvegicus [3], below 82% in the assay with Rattus norvegicus [4] and 86% in the assay on Rattus norvegicus [6]. In the assay with Rattus norvegicus [5], the “serum triglycerides, percent of control” value amounted to 83%. The “serum sterol, percent of control” value in the assay with Rattus norvegicus [7] is below 79%.

Take `CCCCCCCCCCCCCCCNc1ccc(C(=O)O)cc1`: the Diet is listed as 90% in the assay on Rattus norvegicus [1], 80% in the assay with Rattus norvegicus [3], 86% in the assay with Rattus norvegicus [4] and 72% with Rattus norvegicus [6]. The molecule further returned an inhibition in assay [2] below 56%. Further, the “serum triglycerides, percent of control” value with Rattus norvegicus [5] is reported as below 60%. The “serum sterol, percent of control” value in the assay with Rattus norvegicus [7] is below 79%.

As for `CCCCCCCCCCCCCCCNc1ccc(C(=O)OCC)cc1`, the Diet is given as below 91% with Rattus norvegicus [1], below 76% with Rattus norvegicus [3], below 84% in the assay with Rattus norvegicus [4] and 88% in the assay on Rattus norvegicus [6]. The “serum triglycerides, percent of control” value in the assay on Rattus norvegicus [5] is reported as below 62%. In the assay with Rattus norvegicus [7], the “serum sterol, percent of control” value is 86%.

Turning to `CCCCCCCCCCCCCCNc1ccc(C(=O)O)cc1`, the Diet in the assay with Rattus norvegicus [1] was 93%; in the assay on Rattus norvegicus [3], below 50%; in the assay with Rattus norvegicus [4] it was 90%; in the assay with Rattus norvegicus [6], below 65%. For the same molecule, the “serum triglycerides, percent of control” value in the assay on Rattus norvegicus [5] was below 53%. In the assay on Rattus norvegicus [7], the “serum sterol, percent of control” value stood at 89%.

`CCCCCCCCNc1ccc(C(=O)O)cc1`: the Diet worked out at 101% in the assay with Rattus norvegicus [1], 88% with Rattus norvegicus [3], 97% in the assay with Rattus norvegicus [4] and 91% with Rattus norvegicus [6]. In addition, in assay [2], the inhibition is below 24%. The “serum triglycerides, percent of control” value in the assay with Rattus norvegicus [5] is listed as below 67%. The “serum sterol, percent of control” value with Rattus norvegicus [7] is 90%.

Regarding `C=CCCCCCCCC/C=C/CCCNc1ccc(C(=O)O)cc1`, the Diet is below 86% with Rattus norvegicus [1], 79% in the assay on Rattus norvegicus [3], below 81% in the assay on Rattus norvegicus [4] and below 71% with Rattus norvegicus [6]. Further, the “serum triglycerides, percent of control” value with Rattus norvegicus [5] amounted to 88%. In the assay on Rattus norvegicus [7], the “serum sterol, percent of control” value was below 80%.

In the case of `CCCCCCCCCCCCCNc1ccc(C(=O)O)cc1`, the Diet in the assay with Rattus norvegicus [1] is recorded as 95%; in the assay with Rattus norvegicus [3], below 36%; with Rattus norvegicus [4], below 87%; in the assay with Rattus norvegicus [6], below 54%. Moreover, the “serum triglycerides, percent of control” value with Rattus norvegicus [5] is listed as below 60%. Besides, in the assay with Rattus norvegicus [7], the “serum sterol, percent of control” value is below 84%.

As for `CCCCCCCCCCOc1ccc(CNc2ccc(C(=O)O)cc2)cc1`, the Diet in the assay on Rattus norvegicus [1] is on record as 97%; with Rattus norvegicus [3], below 51%; with Rattus norvegicus [4] it was below 90%; with Rattus norvegicus [6], below 54%. In assay [2], this molecule registered an inhibition below 35%. In the assay on Rattus norvegicus [5], the “serum triglycerides, percent of control” value is listed as below 37%. Also, the “serum sterol, percent of control” value in the assay with Rattus norvegicus [7] was below 82%.

`CCCCCCCCCCCCCCCCNc1cccc(C(=O)O)c1`: the Diet is on record as 100% in the assay with Rattus norvegicus [1], 92% with Rattus norvegicus [3], 100% in the assay on Rattus norvegicus [4] and 98% in the assay with Rattus norvegicus [6]. Besides, the inhibition in assay [2] is below 34%. Besides, the “serum triglycerides, percent of control” value in the assay on Rattus norvegicus [5] worked out at 81%. In addition, the “serum sterol, percent of control” value in the assay on Rattus norvegicus [7] turned out to be 93%.

As for `CCCCCCCCCCCCCCCCCNc1ccc(C(=O)O)cc1`, the Diet in the assay on Rattus norvegicus [1] is below 87%; in the assay with Rattus norvegicus [3], 77%; in the assay with Rattus norvegicus [4], below 86%; with Rattus norvegicus [6], 80%. In addition, the inhibition in assay [2] was below 34%. In the assay with Rattus norvegicus [5], the “serum triglycerides, percent of control” value is given as below 57%. Moreover, the “serum sterol, percent of control” value in the assay with Rattus norvegicus [7] came out at 87%.

Consider `CCCCCCCC/C=C\CCCCCCCCNc1ccc(C(=O)O)cc1`, for which the Diet is listed as below 88% in the assay with Rattus norvegicus [1], below 58% with Rattus norvegicus [3], 85% in the assay on Rattus norvegicus [4] and below 72% in the assay with Rattus norvegicus [6]. In addition, the “serum triglycerides, percent of control” value in the assay with Rattus norvegicus [5] is reported as below 63%. Further, the “serum sterol, percent of control” value with Rattus norvegicus [7] was below 75%.

Regarding `CCCCCCCC/C=C\CCCCCCCCNc1ccc(C(=O)OCC)cc1`, the Diet is recorded as below 95% with Rattus norvegicus [1], below 57% with Rattus norvegicus [3], 99% in the assay on Rattus norvegicus [4] and below 68% in the assay with Rattus norvegicus [6]. For the same molecule, in the assay with Rattus norvegicus [5], the “serum triglycerides, percent of control” value amounted to 77%. Further, the “serum sterol, percent of control” value in the assay on Rattus norvegicus [7] is recorded as below 96%.

In the case of `CCCCCCCCCCc1ccc(CNc2ccc(C(=O)OCC)cc2)cc1`, the Diet in the assay with Rattus norvegicus [1] is 90%; with Rattus norvegicus [3], below 69%; with Rattus norvegicus [4], 95%; with Rattus norvegicus [6], 82%. The inhibition in assay [2] is below 19%. Also, the “serum triglycerides, percent of control” value in the assay with Rattus norvegicus [5] was found to be 94%. Moreover, the “serum sterol, percent of control” value in the assay with Rattus norvegicus [7] stood at 99%.

As to `CCCCCCCCCCCCCCCCCCCNc1ccc(C(=O)O)cc1`, the Diet with Rattus norvegicus [1] is 90%; in the assay with Rattus norvegicus [3], below 46%; in the assay on Rattus norvegicus [4], 96%; in the assay with Rattus norvegicus [6], below 52%. Moreover, the “serum triglycerides, percent of control” value in the assay with Rattus norvegicus [5] was below 46%. For the same molecule, the “serum sterol, percent of control” value with Rattus norvegicus [7] is recorded as 100%.

For the molecule `CCCCCCCCCCCCCCCCCCNc1ccc(C(=O)O)cc1`, the Diet in the assay with Rattus norvegicus [1] is reported as below 86%; in the assay with Rattus norvegicus [3], below 71%; with Rattus norvegicus [4], 94%; with Rattus norvegicus [6], below 70%. The “serum triglycerides, percent of control” value with Rattus norvegicus [5] was below 60%. Further, the “serum sterol, percent of control” value in the assay on Rattus norvegicus [7] is reported as below 82%.

Turning to `CCCCCCCCCCCCCCCCNc1ccc(C(=O)OCC)cc1`, the Diet in the assay with Rattus norvegicus [1] was 109%; in the assay on Rattus norvegicus [3], below 54%; in the assay on Rattus norvegicus [4], 103%; in the assay on Rattus norvegicus [6] it was below 70%. The inhibition in assay [2] stood at 8%. Besides, the “serum triglycerides, percent of control” value with Rattus norvegicus [5] is below 69%. The “serum sterol, percent of control” value in the assay on Rattus norvegicus [7] turned out to be 98%.

Regarding `CCCCCCCCC/C=C/CCCNc1ccc(C(=O)O)cc1`, the Diet in the assay on Rattus norvegicus [1] is given as below 86%; in the assay on Rattus norvegicus [3], 97%; with Rattus norvegicus [4], below 83%; in the assay with Rattus norvegicus [6] it was 85%. Also, the “serum triglycerides, percent of control” value in the assay with Rattus norvegicus [5] came to 75%. The “serum sterol, percent of control” value with Rattus norvegicus [7] is below 79%.
